# In the RNAGym collection of RNA variant scans (doi:10.1126/science.aae0568):
# Fewer inactive variants are shown than the library holds.
# B1: tRNA (parent)
# chain: GUUCCGUUGGCGUAAUGGUAACGCGUCUCCCUCCUAAGGAGAAGACUGCGGGUUCGAGUCCCGUACGGAACG
# Variants of: B1
# Experiment: yeast fitness relative to wild type (ratio to wild type); higher = fitter; tRNA-Arg(CCU), competitive growth, 37 C, YPD
# Procedure, shortened: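 A pool of Saccharomyces cerevisiae strains, each with a tRNA-Arg(CCU) gene variant at the native genomic locus, was competed in YPD at 37°C for 24 hours across six parallel replicates. The variants had been chemically synthesised at a 3% per-site mutation rate over 69 sites, and gene amplicons before and after competition were read by 100-nucleotide paired-end sequencing. Darwinian fitness relative to wild type rested on changes in genotype frequencies. Genotypes required ≥ 100 starting reads, and estimates < 0.5 were set to 0.5.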
row,Variant,yeast fitness
1,A15G G17C G23A G25A C66U,≤ 0.5
2,A15G C49U A69C,0.875
3,A15G A43U,0.925
4,A15G A43C,0.847
5,A15G C24G U32A G41A,≤ 0.5
6,A15G G18A G38C,≤ 0.5
7,A15G C31A C66G G68C,0.563
8,A15G A36G U54A,≤ 0.5
9,A15G A20U A45U,≤ 0.5
10,A15G A42G,0.929
11,A15G C31U A42U A70U,0.602
12,A15C G56A A57C,≤ 0.5
13,A15G A43U C46A,0.671
14,A15G A65G,0.962
15,A15G A65U,0.841
16,A15G A37G C66U G67A,≤ 0.5
17,A15C U35G G56C,≤ 0.5
18,A15G C31G A40U,0.586
19,A15G C29A G39A C46U,≤ 0.5
20,A15G A37C G56C A65C,≤ 0.5
21,A15C G50C,0.672
22,A15G C30G C66U,≤ 0.5
23,A15G C61U,0.65
24,A15G C61A,0.589

row,Variant,yeast fitness
1,A15G C61G,0.698
2,A15C U28C,0.737
3,A15C U28G C30G A40C A42U,≤ 0.5
4,A15C G17A,0.707
5,A15C G58A C61A,≤ 0.5
6,A15G C30G G68A,≤ 0.5
7,A15G A20G,1.04
8,A15G A20U,1.06
9,A15G A20C,0.779
10,A15G C29G C34G C66G,≤ 0.5
11,A15G A37U C55U,0.556
12,A15G C24U C29U C30G U35G C66U,≤ 0.5
13,A15C U28C A43U,≤ 0.5
14,A15G C29A,0.558
15,A15G C29G,0.635
16,A15C U26C G67U A69G,≤ 0.5
17,A15C U28G A45G G51C,0.554
18,A15G C55U G56A,0.58
19,A15C G18A C24G,≤ 0.5
20,A15C U19C C46A U59A,≤ 0.5
21,A15G C33U A65U,0.543
22,A15G A20U G63A,0.603
23,A15G C33A U54A,≤ 0.5
24,A15C U26A G38A A40U G50C C60G A70G,≤ 0.5

row,Variant,yeast fitness
1,A15C G25C G52A A57C C60G,≤ 0.5
2,A15G C24G A37G,≤ 0.5
3,A15C G23C,0.555
4,A15C U19C A37C G51A C60A,0.557
5,A15C U26A,0.523
6,A15G C27G A43G U59A,≤ 0.5
7,A15C G18C A42C G51C A65C,≤ 0.5
8,A15G A21C C33G A43U,0.57
9,A15G C29G C49U,0.606
10,A15G C34U A42U U47A A57G,≤ 0.5
11,A15C G17A C55G,≤ 0.5
12,A15G C24G U26A G52A G68C,0.717
13,A15C U35C,0.578
14,A15G C46G G52A,0.576
15,A15C G23C G41A,≤ 0.5
16,A15C U32C,0.767
17,A15C U32G,0.504
18,A15G C24A U54G A65C,≤ 0.5
19,A15G A20U A45U U64C,0.593
20,A15G C29A C61A C66G,0.535
21,A15G C49G G56C,≤ 0.5
22,A15C G25A C61U,0.664
23,A15G A20G C27A A40G A45C,0.503
24,A15C U19C A21G C34U U53C,≤ 0.5

row,Variant,yeast fitness
1,A15G C49A,0.735
2,A15G C24G A65C,≤ 0.5
3,A15G C31A C55U,≤ 0.5
4,A15C G17U C46U,0.633
5,A15G C24A C29G U35G G41C C62U U64A,≤ 0.5
6,A15G C30G A37C A65U C66G,≤ 0.5
7,A15G C29A G39A,0.572
8,A15G C61G A70C,0.639
9,A15G A21G C55G,≤ 0.5
10,A15G A20C U54A C62U,≤ 0.5
11,A15G A36C C46A A65G,≤ 0.5
12,A15G A42C G50A U59C A65C,≤ 0.5
13,A15G C55U U59C A65C,≤ 0.5
14,A15G C30G A37C,≤ 0.5
15,A15C U26C G48C,≤ 0.5
16,A15G C33G G39C,≤ 0.5
17,A15G A21U A45G C62G,0.506
18,A15C G17A A65G,0.576
19,A15C G41C A45C C62U,≤ 0.5
20,A15C G25C,0.709
21,A15G A20G A40U,0.808
22,A15G C31G U35C,0.531
23,A15G C29A G58A,0.57
24,A15G A36U C55A A57C,0.579

row,Variant,yeast fitness
1,A15C U26G U28C A37G G41A C49G,0.59
2,A15G C31A G41C C49U,≤ 0.5
3,A15G C27U,0.939
4,A15G C27G,0.564
5,A15G A36G A43G A57U,≤ 0.5
6,A15G C30G C31A,≤ 0.5
7,A15G A20G C27U,0.732
8,A15G A37G A70C,0.664
9,A15C U16C A20C U54C A57G,≤ 0.5
10,A15G A40U A45G,0.585
11,A15G C62U A69U,0.934
12,A15G C27U A69U,0.808
13,A15G C46U A69C,0.835
14,A15C U16G A21C C24A U32A A45C,≤ 0.5
15,A15G A20G C27A A40G A45C C55U,≤ 0.5
16,A15G A43G U53G G63A,≤ 0.5
17,A15G A36G G41A G52A,≤ 0.5
18,A15G G17A C33U G39C,0.54
19,A15G C61U A65U C66U,≤ 0.5
20,A15C U19C,1.03
21,A15G A20U G48A,0.66
22,A15G C62U A70U,0.73
23,A15C G17C C22G C24A C31A G67C,0.752
24,A15G A37C A69C,0.863

row,Variant,yeast fitness
1,A15G C27A G44A C62U A65U,≤ 0.5
2,A15G C31G C66U,0.601
3,A15C U32C A36C A45C C60U,≤ 0.5
4,A15C U16A A21G U26A C30U C61A,0.692
5,A15C G48A C49U U64G C66U,≤ 0.5
6,A15G A65C A69U,0.705
7,A15C U16A C31G C34U A65U C66G,≤ 0.5
8,A15G A37U C62A,≤ 0.5
9,A15G C29A G39A C49U,≤ 0.5
10,A15C U19A C24G G63A,≤ 0.5
11,A15G A45U C49U C60G,≤ 0.5
12,A15C G17A U28A A65U,0.752
13,A15G A45U G48A G56A,0.717
14,A15C G50C U64C,0.545
15,A15G A45U A57C A69C,≤ 0.5
16,A15G A21U U26C,0.535
17,A15G A20G C27U C33U A37U G38C C60U C62A G63U,0.684
18,A15G A57U,0.636
19,A15C U26G U28C U32C A37G G41A C49G,≤ 0.5
20,A15G C24G C66G,≤ 0.5
21,A15C G25A U26C A69U,≤ 0.5
22,A15G C30U A70C,0.615
23,A15C C66G,0.618
24,A15C G17U U19A C31U C34A,≤ 0.5

row,Variant,yeast fitness
1,A15G C46G C61G,0.567
2,A15G A37U C61A,≤ 0.5
3,A15G A20G A40C C46U C49A A57U A65C C66G,≤ 0.5
4,A15G G17C C34U C60A,≤ 0.5
5,A15C G23C C31A,≤ 0.5
6,A15G A20U C33A A36C A42U C55G C60A A69G,0.594
7,A15G A40U G48C C60G,≤ 0.5
8,A15C U16C A65G,≤ 0.5
9,A15C U35C A37U C66U,≤ 0.5
10,A15G C31G U35C A57U,≤ 0.5
11,A15G G17C C33A C46A G52A,≤ 0.5
12,A15C G56A C61U,0.614
13,A15G C29A A57C,≤ 0.5
14,A15G C29A C34G U59A C62U,≤ 0.5
15,A15C U28C C61G,≤ 0.5
16,A15G C24G C29U C34G U35C C46G A65G,≤ 0.5
17,A15C G18A U35C,≤ 0.5
18,A15C U28A C34G A37G A43U,≤ 0.5
19,A15C G41C A45C,≤ 0.5
20,A15G C31A,0.623
21,A15G C34U G44C G50C C62U,≤ 0.5
22,A15C U28A G39A A65G,≤ 0.5
23,A15G C31U U47G G58C C62U,≤ 0.5
